Test results from ChEMBL document CHEMBL3797026, “Caatinga plants: Natural and semi-synthetic compounds potentially active against Trichomonas vaginalis” (Bioorg Med Chem Lett, 2016).
Values after ≈ are worked out from the molar mass of the structure shown. Active and inactive are the calls of the source. The rule behind the calls is not given here.

How the values were obtained:
Trichomonas vaginalis [1] = test: Antitrichomonal activity against metronidazole-sensitive Trichomonas vaginalis ATCC 30236 clinical isolate trophozoites assessed as parasite viability at 100 uM after 24 hrs by trypan blue dye based hemocytometry; assay type: functional
Method in brief: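 Single-concentration screen at 100 µM with trophozoites at 1.0 × 10^5/mL. Incubation was 24 h at 37 °C in 5.0% CO2, with a 0.62% DMSO vehicle control and 100 µM metronidazole as positive control. Viable parasites were counted by hemocytometer using motility, normal morphology and 0.2% trypan blue exclusion, and reported as % of untreated. Three experiments were run in triplicate.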

Trichomonas vaginalis [2] = test: Antitrichomonal activity against metronidazole-resistant Trichomonas vaginalis TV-LACM2R clinical isolate trophozoites; assay type: functional
Trichomonas vaginalis [3] = test: Antitrichomonal activity against metronidazole-resistant Trichomonas vaginalis TV-LACM2R clinical isolate trophozoites assessed as reduction in parasite viability at 15 uM after 24 hrs by trypan blue dye based hemocytometry; assay type: functional
Method in brief: (§1)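 Trophozoites at 1.0 × 10^5/mL were incubated 24 h at 37 °C in 5.0% CO2. Viable parasites were counted by hemocytometer, judged by motility, normal morphology and exclusion of 0.2% trypan blue. Viability is expressed as a percentage of untreated parasites. Three independent parasite suspensions were each run in triplicate, reported as mean ± SD.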

[4] = Cytotoxicity against HMVII cells assessed as reduction in cell viability at 50 uM after 48 hrs by MTT assay; assay type: cell-based; conditions: human, hmv-2, 48 h
Method in brief: (§2)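 MTT assay: cells were grown in DMEM with 10% FBS at 37 °C in 5% CO2 and seeded at 3.0 × 10^4 or 1.0 × 10^4 cells/well overnight. Medium was replaced with fresh medium with or without 50 µM, with 0.2% Triton X-100 as positive control, for 24 or 48 h. MTT (0.5 mg/mL) was added for 1 h, formazan was dissolved in DMSO and read at 570 nm. Triplicates.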

Trichomonas vaginalis [5] = test: Antitrichomonal activity against metronidazole-resistant Trichomonas vaginalis TV-LACM2R clinical isolate trophozoites assessed as reduction in parasite viability at 12.5 uM after 24 hrs by trypan blue dye based hemocytometry; assay type: functional, organism-based; method in brief: as §1
Trichomonas vaginalis [6] = test: Antitrichomonal activity against metronidazole-sensitive Trichomonas vaginalis ATCC 30236 clinical isolate trophozoites assessed as decrease in parasite viability at 50 to 100 uM after 24 hrs by trypan blue dye based hemocytometry; assay type: functional, organism-based
Method in brief: (§3)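 Trophozoites (1.0 × 10^5/mL) were cultured in TYM and exposed to a dilution series from 100 to 0.78 µM for 24 h. Viable counts were taken by hemocytometer with 0.2% trypan blue exclusion and compared with untreated parasites. To confirm the MIC, parasites were transferred to fresh TYM medium. Triplicates were run with three independent cultures.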

[7] = Selectivity index, ratio of CC50 for HMVII cells to IC50 for metronidazole-sensitive Trichomonas vaginalis ATCC 30236 clinical isolate trophozoites after 24 hrs; assay type: functional
Method in brief: (§4)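 Selectivity index calculated as CC50 in the mammalian line (MTT, 24 or 48 h exposure) divided by the anti-T. vaginalis IC50.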

Trichomonas vaginalis [8] = test: Antitrichomonal activity against metronidazole-sensitive Trichomonas vaginalis ATCC 30236 clinical isolate trophozoites assessed as reduction of parasite viability after 2 hrs by FDA/PI dye staining based flow cytometry relative to control; assay type: functional
Method in brief: (§5)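 Flow cytometry: parasites were exposed or not to 50 µM for 0, 2, 4, 6 and 12 h, then co-stained with FDA and PI (10 µg/mL each) for 20 min. FDA-retaining cells with intact membranes were scored viable and PI-positive cells nonviable. Three parasite suspensions were tested in triplicate.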

Trichomonas vaginalis [9] = test: Antitrichomonal activity against metronidazole-sensitive Trichomonas vaginalis ATCC 30236 clinical isolate trophozoites assessed as inhibition of parasite growth at 50 uM after 12 to 24 hrs by hemocytometry; assay type: functional, organism-based
Method in brief: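 Kinetic growth curve: trophozoites (1.0 × 10^5/mL) were incubated with or without 50 µM for 2, 4, 6, 12, 24, 48, 72 and 96 h. Parasites were counted by hemocytometer and expressed as trophozoites/mL relative to untreated controls.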

Trichomonas vaginalis [10] = test: Antitrichomonal activity against metronidazole-sensitive Trichomonas vaginalis ATCC 30236 clinical isolate trophozoites assessed as parasite viability after 2 to 12 hrs by FDA/PI dye staining based flow cytometry; assay type: functional, organism-based; method in brief: as §5
[11] = Cytotoxicity against african green monkey Vero cells assessed as reduction in cell viability after 24 hrs by MTT assay; assay type: cell-based; conditions: chlorocebus sabaeus
[12] = Cytotoxicity against HMVII cells assessed as reduction in cell viability after 48 hrs by MTT assay; assay type: cell-based, HMV-2; conditions: human
Trichomonas vaginalis [13] = test: Antitrichomonal activity against metronidazole-sensitive Trichomonas vaginalis ATCC 30236 clinical isolate trophozoites assessed as parasite shape disruption at 50 uM after 2 hrs by scanning electron microscopy; assay type: functional, organism-based
Method in brief: (§6)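 Scanning EM: trophozoites (1.0 × 10^5/mL) were treated or not with 50 µM. They were fixed in 2.5% glutaraldehyde in 0.1 M sodium cacodylate pH 7.2, post-fixed in 1.0% OsO4 in the same buffer, and dehydrated in acetone. Untreated trophozoites served as control.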

[14] = Cytotoxicity against HMVII cells assessed as reduction in cell viability at 50 uM after 24 hrs by MTT assay; assay type: cell-based; conditions: human, hmv-2, 24 h; method in brief: as §2
[15] = Selectivity index, ratio of CC50 for african green monkey Vero cells to IC50 for metronidazole-sensitive Trichomonas vaginalis ATCC 30236 clinical isolate trophozoites after 24 hrs; assay type: functional; method in brief: as §4
Trichomonas vaginalis [16] = test: Antitrichomonal activity against metronidazole-sensitive Trichomonas vaginalis ATCC 30236 clinical isolate trophozoites assessed as rounded parasite at 50 uM after 2 hrs by scanning electron microscopic analysis; assay type: functional, organism-based; method in brief: as §6
[17] = Cytotoxicity against african green monkey Vero cells assessed as reduction in cell viability after 48 hrs by MTT assay; assay type: cell-based; conditions: chlorocebus sabaeus
HeLa [18] = test: Cytotoxicity against human HeLa cells assessed as reduction in cell viability at 50 uM after 48 hrs by MTT assay; assay type: cell-based; method in brief: as §2
Trichomonas vaginalis [19] = test: Antitrichomonal activity against metronidazole-resistant Trichomonas vaginalis TV-LACM2R clinical isolate trophozoites assessed as reduction in parasite viability at 12.5 uM after 24 hrs by trypan blue dye based hemocytometry in presence of metronidazole; assay type: functional, organism-based; method in brief: as §1
Trichomonas vaginalis [20] = test: Antitrichomonal activity against metronidazole-sensitive Trichomonas vaginalis ATCC 30236 clinical isolate trophozoites assessed as membrane projections and holes at 50 uM after 2 hrs by scanning microscopic analysis; assay type: functional, organism-based; method in brief: as §6
Vero = test: Cytotoxicity against african green monkey Vero cells assessed as reduction in cell viability at 50 uM after 24 to 48 hrs by MTT assay; assay type: cell-based; conditions: chlorocebus sabaeus; method in brief: as §2
Trichomonas vaginalis [21] = test: Antitrichomonal activity against metronidazole-sensitive Trichomonas vaginalis ATCC 30236 clinical isolate trophozoites assessed as parasite viability after 24 hrs by trypan blue dye based hemocytometry; assay type: functional, organism-based; conditions: ATCC 30236, 24 h; method in brief: as §3
[22] = Selectivity index, ratio of CC50 for HMVII cells to IC50 for metronidazole-sensitive Trichomonas vaginalis ATCC 30236 clinical isolate trophozoites after 48 hrs; assay type: functional; method in brief: as §4
HeLa [23] = test: Cytotoxicity against human HeLa cells assessed as reduction in cell viability at 50 uM after 24 hrs by MTT assay; assay type: cell-based; method in brief: as §2
Trichomonas vaginalis [24] = test: Antitrichomonal activity against metronidazole-sensitive Trichomonas vaginalis ATCC 30236 clinical isolate trophozoites assessed as appearance of flagella at 50 uM after 2 hrs by scanning electron microscopic analysis; assay type: functional, organism-based; method in brief: as §6
[25] = Cytotoxicity against HMVII cells assessed as reduction in cell viability after 24 hrs by MTT assay; assay type: cell-based, HMV-2; conditions: human
Trichomonas vaginalis [26] = test: Antitrichomonal activity against metronidazole-sensitive Trichomonas vaginalis ATCC 30236 clinical isolate trophozoites assessed as undulating membrane at 50 uM after 2 hrs by scanning electron microscopic analysis; assay type: functional, organism-based; method in brief: as §6
[27] = Selectivity index, ratio of CC50 for african green monkey Vero cells to IC50 for metronidazole-sensitive Trichomonas vaginalis ATCC 30236 clinical isolate trophozoites after 48 hrs; assay type: functional; method in brief: as §4

CCCCCC(=O)O[C@H]1CC[C@]2(C)[C@H]3CC=C4[C@@H]5CC(C)(C)CC[C@]5(C)CC[C@@]4(C)[C@]3(C)CC[C@H]2C1(C)C
Activity (Trichomonas vaginalis [1]): 62.8%

C=C(C)[C@@H]1CC[C@]2(C)CC[C@]3(C)[C@H](CC[C@@H]4[C@@]5(C)CC[C@H](OC(=O)CCCCC)C(C)(C)[C@@H]5CC[C@]43C)[C@@H]12
Activity (Trichomonas vaginalis [1]): 71.4%

CCCCCC(=O)O[C@H]1CC[C@]2(C)[C@H]3CC=C4[C@@H]5[C@@H](C)[C@H](C)CC[C@]5(C)CC[C@@]4(C)[C@]3(C)CC[C@H]2C1(C)C
Activity (Trichomonas vaginalis [1]): 56.2%

C[C@H]1[C@H](C)CC[C@]2(C)CC[C@]3(C)C(=CC[C@@H]4[C@@]5(C)CC[C@H](O)C(C)(C)[C@@H]5CC[C@]43C)[C@H]12
Activity (Trichomonas vaginalis [1]): 76.1%

CC(=O)O[C@H]1CC[C@]2(C)[C@H]3CC=C4[C@@H]5[C@@H](C)[C@H](C)CC[C@]5(C)CC[C@@]4(C)[C@]3(C)CC[C@H]2C1(C)C
Activity (Trichomonas vaginalis [1]): 56.4%

C=C(C)[C@@H]1CC[C@]2(C)CC[C@]3(C)[C@H](CC[C@@H]4[C@@]5(C)CC[C@H](OC(C)=O)C(C)(C)[C@@H]5CC[C@]43C)[C@@H]12 [LUPENYL ACETATE]
Activity (Trichomonas vaginalis [1]): 59.8%

C=C(C)[C@@H]1CC[C@]2(C)CC[C@]3(C)[C@H](CC[C@@H]4[C@@]5(C)CC[C@H](O)C(C)(C)[C@@H]5CC[C@]43C)[C@@H]12 [LUPEOL]
Activity (Trichomonas vaginalis [1]): 117.8%

Cc1ncc([N+](=O)[O-])n1CCO [METRONIDAZOLE]
Activity (Trichomonas vaginalis [1]): 0% | MIC (Trichomonas vaginalis [2]): 73 µM (≈ 12.5 µg/mL) | Activity (Trichomonas vaginalis [3]): 80%

CC1(C)CC[C@]2(C(=O)O)CC[C@]3(C)C(=CC[C@@H]4[C@@]5(C)CC[C@H](O)C(C)(C)[C@@H]5CC[C@]43C)[C@@H]2C1 [OLEANOLIC_ACID]
Activity (Trichomonas vaginalis [1]): 78.3%

C[C@H]1[C@H](C)CC[C@]2(C(=O)O)CC[C@]3(C)C(=CC[C@@H]4[C@@]5(C)CC[C@H](O)C(C)(C)[C@@H]5CC[C@]43C)[C@H]12 [URSOLIC ACID]
Activity [4]: 90% | Activity (Trichomonas vaginalis [1]): 0% | Activity (Trichomonas vaginalis [5]): Active | Activity (Trichomonas vaginalis [6]): Active | Ratio CC50/IC50 [7]: 4.13 | Activity (Trichomonas vaginalis [8]): 98% | growth inhibition (GI) (Trichomonas vaginalis [9]): Active | Activity (Trichomonas vaginalis [10]): Active | CC50 at 24 h [11]: 31.9 µM | CC50 at 48 h [12]: 69.5 µM | Activity (Trichomonas vaginalis [13]): Active | Activity [14]: 60% | Ratio CC50/IC50 [15]: 0.9 | Activity (Trichomonas vaginalis [16]): Active | CC50 at 48 h [17]: 35.9 µM | Activity (HeLa [18]): 90% | Activity (Trichomonas vaginalis [19]): Active | Activity (Trichomonas vaginalis [20]): Active | Activity (Vero): 30% | IC50 (Trichomonas vaginalis [21]): 35.3 µM | MIC (Trichomonas vaginalis [21]): 50 µM (≈ 22.8 µg/mL) | Ratio CC50/IC50 [22]: 1.97 | Activity (HeLa [23]): 50% | Activity (Trichomonas vaginalis [24]): Active | CC50 at 24 h [25]: 146 µM | Activity (Trichomonas vaginalis [26]): Active | Ratio CC50/IC50 [27]: 1.02

CC(=O)O[C@H]1CC[C@]2(C)[C@H]3CC=C4[C@@H]5CC(C)(C)CC[C@]5(C)CC[C@@]4(C)[C@]3(C)CC[C@H]2C1(C)C [beta-AMYRIN ACETATE]
Activity (Trichomonas vaginalis [1]): 54.5%

CC1(C)CC[C@]2(C)CC[C@]3(C)C(=CC[C@@H]4[C@@]5(C)CC[C@H](O)C(C)(C)[C@@H]5CC[C@]43C)[C@@H]2C1 [beta-AMYRIN]
Activity (Trichomonas vaginalis [1]): 84.3%
